Screening data from PubChem BioAssay.
In the library only some 3.3% were active in any assay of this set; here they are far more common.
NRP1-CendR mod: modulators of CendR peptide binding to NRP-1, primary screen, biochemical, fluorescence polarization, uHTS | Neuropilin-1 (Homo sapiens), O14786 | FAM-RPARPAR peptide binding to NRP-1 | inhibition, % at 25 µM | 0.85% of 360,000 active | AID 602438, 2012;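 active = inhibition or corrected inhibition above about 18%, plus a signal ratio from 0.5 to 1.5, limit read from the data, passing the limit was not always enough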
SENP8 block-1: human SENP8 protease inhibitors, primary screen, biochemical, fluorescence, Nedd8 protein substrate, uHTS; recombinant SENP8; 0.64% of 360,000 active; inhibition, % at 20 µM; in the data active = inhibition mostly above about 40%, no sharp cut-off; inactive = mostly below about 27%
SENP6 inh: SENP6 protease inhibitors, primary screen, biochemical, luminescence, uHTS | Sentrin-specific protease 6 (Homo sapiens), Q9GZR1 | Recombinant SENP6 catalytic domain, aminoluciferin luminescence | inhibition, % at 10 µM | 1.8% of 330,000 active | AID 2599, 2010;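 active = inhibition above about 50% at the single tested dose, limit read from the data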;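 note: plate controls were DMSO wells with enzyme for no effect and DMSO wells lacking enzyme for full effect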
SENP7 block: SENP7 protease inhibitors, primary screen, biochemical, luminescence, uHTS | 1.5% of 330,000 active | inhibition, % at 5 µM | recombinant SENP7, Z-RLRGG-aminoluciferin luminescence, 40 min | AID 434973, 2010 | Sentrin-specific protease 7 (Homo sapiens), Q9BQF6;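 active = inhibition above about 50% at the single test dose, limit read from the data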;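 note: plate controls were DMSO with enzyme for no effect and no enzyme buffer wells for full effect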
SENP8 block-2: SENP8 protease inhibitors, primary screen, biochemical, luminescence. purified SENP8, Z-RLRGG-aminoluciferin cleavage. Sentrin-specific protease 8 (Homo sapiens), Q96LD8. 1.2% of 330,000 active. inhibition, % at 10 µM; in the data active = inhibition above about 50%
SENP1 inh: human SENP1 catalytic domain inhibitors, primary screen, biochemical, FRET, uHTS. Sentrin-specific protease 1 (Homo sapiens), Q9P0U3. recombinant SENP1 catalytic domain, CyPet-SUMO1-YPet FRET cleavage. inhibition, % at 10 µM. 0.21% of 360,000 active. AID 624204, 2012;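 active = inhibition at least 30% at 10 µM, raw YFP signal under a set limit, fluorescence ratio 0.5 to 1.5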;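 note: 0% = enzyme with DMSO and 100% = no enzyme wells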
Target sequence (Q9P0U3 419-644 limits assumed): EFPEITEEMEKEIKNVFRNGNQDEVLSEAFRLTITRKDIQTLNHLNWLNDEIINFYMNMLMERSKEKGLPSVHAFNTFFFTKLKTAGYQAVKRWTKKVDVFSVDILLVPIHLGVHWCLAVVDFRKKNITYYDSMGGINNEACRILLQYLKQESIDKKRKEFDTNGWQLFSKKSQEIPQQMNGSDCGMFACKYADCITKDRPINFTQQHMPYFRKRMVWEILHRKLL
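Material: hSENP1 catalytic domain, recombinant; medium: Tris pH 8 with BME, BSA, NP40 and catalase; compound: single concentration of 10 µM compound, 0.5% DMSO final; technique: FRET read of cyan and yellow fluorescence; timing: 50 min enzyme reaction, room temperature, light-protected; reagent: SFCypet-SUMO1-SFYpet substrate at 25 nM; control set: no-enzyme low, enzyme-DMSO high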
SENP8 conf: SENP8 protease inhibitors, retest, confirmation, biochemical, luminescence, single concentration. inhibition, % at 12.5 µM. shares compounds with SENP7 block. 40% of 6,200 active. Recombinant SENP8, Z-RLRGG-aminoluciferin luminescence, 60 min;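 active = mean inhibition across replicates above about 50%, limit read from the data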
SENP6 conf: SENP6 protease inhibitors, confirmation, biochemical, luminescence, single concentration | 58% of 6,200 active | shares compounds with SENP7 block | inhibition, % at 12.5 µM | recombinant SENP6, Z-RLRGG-aminoluciferin luminescence
SENP7 conf: SENP7 protease inhibitors, retest, confirmation, biochemical, luminescence, single concentration | 69% of 6,200 active | recombinant SENP7, Z-RLRGG-aminoluciferin luminescence, 40 min | shares compounds with SENP7 block | inhibition, % at 12.5 µM
Casp3 SENP sel: caspase-3 protease inhibitors, confirmation, selectivity assay for SENP inhibitor project, biochemical, single concentration; shares compounds with SENP7 block; inhibition, % at 12.5 µM; purified caspase-3, Z-DEVD-aminoluciferin luminescence, 60 min; 60% of 6,200 active;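 active = mean inhibition above about 50%, limit read from the data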;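 note: plate controls were enzyme with DMSO for no effect and wells without caspase-3 for full effect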
Target sequence (P42574 28-227 limits assumed): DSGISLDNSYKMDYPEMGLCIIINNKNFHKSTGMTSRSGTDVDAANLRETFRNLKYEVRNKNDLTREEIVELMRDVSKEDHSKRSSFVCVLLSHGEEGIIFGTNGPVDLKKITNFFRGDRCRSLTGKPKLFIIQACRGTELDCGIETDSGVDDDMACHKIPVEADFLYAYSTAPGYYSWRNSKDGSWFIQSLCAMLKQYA
Luc interf: counter-screen for SENP inhibitors: luminescence interference; 39% of 6,200 active; Pre-incubated SENP8/Z-RLRGG-aminoluciferin, luciferase luminescence interference; shares compounds with SENP7 block; inhibition, % at 12.5 µM;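 active = mean inhibition above about 50% when retested at one dose, limit read from the data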;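 note: plate controls were DMSO wells with completed reaction for no effect and substrate without enzyme for full effect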
An asterisk follows results filed as active.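 Rule for the calls, unless noted: active = mean inhibition above about 50% in the one-dose retest (limit read from the data); inactive = the rest.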

For Cc1nc2sc(-c3ccccc3)cc2c(=O)n1-n1cccc1 the results were NRP1-CendR mod -6, SENP8 block-1 -12, SENP6 inh 62*, SENP7 block 43, SENP8 block-2 34, SENP1 inh 0, SENP8 conf 7, SENP6 conf 17, SENP7 conf 43, Casp3 SENP sel 32 and Luc interf 2.
For COc1cc(SC)ccc1C(=O)Nc1ccc2c(c1)CCC2 the results were NRP1-CendR mod 2, SENP8 block-1 6, SENP6 inh 69*, SENP7 block 73*, SENP8 block-2 67*, SENP1 inh 6, SENP8 conf 13, SENP6 conf 75*, SENP7 conf 90*, Casp3 SENP sel 54* and Luc interf 7.
For Cn1c(N=Nc2ccccc2)nc2ccccc21 the results were NRP1-CendR mod 10, SENP8 block-1 66*, SENP6 inh -4, SENP7 block 101*, SENP8 block-2 97*, SENP1 inh 2, SENP8 conf -16, SENP6 conf 99*, SENP7 conf 103*, Casp3 SENP sel 94* and Luc interf 97*.
Screening COc1ccccc1NC(=O)COC(=O)/C=C/c1ccc2c(c1)OCO2 returned NRP1-CendR mod 6, SENP8 block-1 -312, SENP6 inh 8, SENP7 block -4, SENP8 block-2 -2 and SENP1 inh 1.
CC(C)N1CCCC(C)(C(=O)Nc2nc3ccccc3n2C)C1 (configuration not stated) was read as NRP1-CendR mod -7, SENP8 block-1 9 and SENP1 inh 0.
Cc1ccccc1C(=O)Nc1ccc(Cl)cn1 was read as NRP1-CendR mod -4, SENP8 block-1 21, SENP6 inh 56*, SENP7 block 51*, SENP8 block-2 19, SENP1 inh -1, SENP8 conf 39, SENP6 conf 44, SENP7 conf 73*, Casp3 SENP sel 74* and Luc interf 37.
`CCCCCCN1C[C@@H](n2cc(-c3ccc(F)cc3)nn2)[C@H](O)C[C@@H]1c1ccc(Cl)cc1` gave NRP1-CendR mod 5, SENP8 block-1 17 and SENP1 inh 1.
For CCCS(=O)(=O)NC(=O)C1(C)CCN(C(=O)c2ccc3c(c2)OCO3)C1 (configuration not stated) the results were NRP1-CendR mod -5, SENP8 block-1 6 and SENP1 inh 0.
`Cc1cc(NC(=O)c2ccccc2)sc1C` gave NRP1-CendR mod -18, SENP8 block-1 0, SENP6 inh 94*, SENP7 block 94*, SENP8 block-2 90*, SENP1 inh 2, SENP8 conf 1, SENP6 conf 96*, SENP7 conf 103*, Casp3 SENP sel 96* and Luc interf 95*.
Screening Cc1ccc(COn2c(-c3ccc(Cl)cc3)nc3ccc([N+](=O)[O-])cc32)cc1 returned NRP1-CendR mod -1, SENP8 block-1 22, SENP6 inh 67*, SENP7 block 56*, SENP8 block-2 42, SENP1 inh 0, SENP8 conf 11, SENP6 conf 17, SENP7 conf 49, Casp3 SENP sel 22 and Luc interf 24.
Screening Cc1cc(/C=C(\C#N)C(N)=O)c(C)n1-c1ccc(N2CCOCC2)c([N+](=O)[O-])c1 returned NRP1-CendR mod -2, SENP8 block-1 24, SENP6 inh -6, SENP7 block 1, SENP8 block-2 4 and SENP1 inh -8.
Fc1ccc(C2Nc3cccc4cccc(c34)N2)cc1 was read as NRP1-CendR mod 21, SENP8 block-1 34, SENP6 inh 15, SENP7 block -4, SENP8 block-2 1 and SENP1 inh 6.
For CC(=O)CSc1nc2nccnc2[nH]1 the results were NRP1-CendR mod -3, SENP8 block-1 -72 and SENP1 inh 0.
N#Cc1c(N)[nH]c(C(=O)c2ccccc2)c1-c1ccccc1Br was read as NRP1-CendR mod -26, SENP8 block-1 0 and SENP1 inh -3.
Cc1cccc(Nc2nc(-c3ccc(O)c(O)c3)cs2)n1 was read as NRP1-CendR mod 12, SENP8 block-1 13, SENP6 inh 65*, SENP7 block -14, SENP8 block-2 38, SENP1 inh -1, SENP8 conf 47, SENP6 conf 49, SENP7 conf 71*, Casp3 SENP sel 13 and Luc interf 67*.
Screening O=C1CC(O)(C(F)(F)F)Oc2c1ccc1ccccc21 (configuration not stated) returned NRP1-CendR mod 5, SENP8 block-1 -270, SENP6 inh 82*, SENP7 block 54*, SENP8 block-2 77*, SENP1 inh -4, SENP8 conf 86*, SENP6 conf 84*, SENP7 conf 96*, Casp3 SENP sel 81* and Luc interf 86*.
For N#Cc1ccc(C(=O)Nc2nnc(-c3ccccn3)o2)cc1 the results were NRP1-CendR mod -3, SENP8 block-1 4, SENP6 inh 69*, SENP7 block 58*, SENP8 block-2 51*, SENP1 inh -1, SENP8 conf 64*, SENP6 conf 60*, SENP7 conf 89*, Casp3 SENP sel 86* and Luc interf 56*.
